Experimental data: ChEMBL document CHEMBL1759978, “Synthesis and biological evaluation of fatty acyl ester derivatives of 2',3'-didehydro-2',3'-dideoxythymidine” (Bioorg Med Chem Lett, 2011)
The source made the active and inactive calls. The rule behind the calls is not given here.

Key:
HeLa = assay: Cytotoxicity against human HeLa P4/R5 cells by MTS assay; type: cell-based; conditions: read-out: EC50 (the source's name)
[1] = test system: Human immunodeficiency virus 1; assay: Antiviral activity against Human immunodeficiency virus 1 3B by MAGI assay; type: functional, organism-based
[2] = test system: Human immunodeficiency virus 1; assay: Antiviral activity against Human immunodeficiency virus 1 BAL by MAGI assay; type: functional, organism-based
[3] = test system: Human immunodeficiency virus 1; assay: Antiviral activity against Human immunodeficiency virus 1 3B infected in human SupT1 cells by cell-associated transmission assay; type: functional, organism-based; conditions: SUP-T1
CCRF-CEM [4] = assay: Cellular uptake in human CCRF-CEM cells at 10 uM after 1 to 8 hrs by flow cytometry; type: ADME, cell-based
Outline: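 CCRF-CEM T lymphoblastoid cells grown to 70% confluency, then exposed to 10 of the fluorescein-tagged conjugates for 1, 2, 4 and 8 h, with DMSO and free 5(6)-carboxyfluorescein as controls. Uptake was read by flow cytometry in the FITC channel as the mean fluorescence of 10,000 cells, in triplicate.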

CCRF-CEM [5] = assay: Cellular uptake in human CCRF-CEM cells at 10 uM after 1 hr by real time fluorescence microscopy; type: ADME, cell-based
Outline: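 Live CCRF-CEM cells were incubated 1 h with 10 of the fluorescein-labelled conjugates, with DMSO and free 5(6)-carboxyfluorescein as controls, then imaged by fluorescence light microscopy.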

Homo sapiens [6] = organism: Homo sapiens; assay: Spermicidal activity against human sperm assessed as immobolizing sperm treated for 10 mins by microscopy relative to control; type: functional
Homo sapiens [7] = organism: Homo sapiens; assay: Spermicidal activity against human sperm assessed as sperm tail response at 1 mg/ml for 10 mins by microscopy relative to control; type: functional
CCRF-CEM [8] = assay: Cellular uptake in human CCRF-CEM cells at 10 uM after 1 to 8 hrs measured after 5 mins trypsin wash off by flow cytometry relative to control; type: ADME, cell-based
[9] = test system: Human immunodeficiency virus 1; assay: Antiviral activity against Human immunodeficiency virus 1 infected in human CEM-SS cells assessed as inhibition of viral replication; type: functional, organism-based; conditions: Human immunodeficiency virus 1, CEM-SS

Row | SMILES | CC50 (HeLa) | EC50 [1] | EC50 [2] | EC50 [3] | Drug uptake (CCRF-CEM [4]) | Drug uptake (CCRF-CEM [5]) | Activity (Homo sapiens [6]) | Activity (Homo sapiens [7]) | Drug uptake (CCRF-CEM [8]) | EC50 [9]
1 | Cc1cn([C@H]2C=C[C@@H](COC(=O)CCCCCCCCCCCBr)O2)c(=O)[nH]c1=O | > 200 µM | 14.9 µM | 2.3 µM | > 206 µM | – | – | – | – | – | –
2 | Cc1cn([C@H]2C=C[C@@H](CO)O2)c(=O)[nH]c1=O [STAVUDINE] | – | 26.8 µM | 28.1 µM | 136 µM | – | – | – | – | – | –
3 | Cc1cn([C@H]2C=C[C@@H](COC(=O)CCNC(=O)c3ccc(-c4c5ccc(=O)cc-5oc5cc(O)ccc45)c(C(=O)O)c3)O2)c(=O)[nH]c1=O | – | – | – | – | Not Active | Not Active | – | – | – | –
4 | CCSCCCCCCCCCCCC(=O)OC[C@@H]1C=C[C@H](n2cc(C)c(=O)[nH]c2=O)O1 | > 200 µM | 14.4 µM | 5.8 µM | 46.5 µM | – | – | inactive | inactive | – | –
5 | CCCCCCCCCCCCCC(=O)OC[C@@H]1C=C[C@H](n2cc(C)c(=O)[nH]c2=O)O1 | > 200 µM | 78.3 µM | 12.4 µM | > 230 µM | – | – | inactive | inactive | – | –
6 | Cc1cn([C@H]2C=C[C@@H](COC(=O)CCCCCCCCCCCN=[N+]=[N-])O2)c(=O)[nH]c1=O | > 200 µM | 6.7 µM | 3.1 µM | 22.4 µM | – | – | inactive | inactive | – | –
7 | Cc1cn([C@H]2C=C[C@@H](COC(=O)CCCCCCCCCCCNC(=O)c3ccc(-c4c5ccc(=O)cc-5oc5cc(O)ccc45)c(C(=O)O)c3)O2)c(=O)[nH]c1=O | – | – | – | – | Active | Active | – | – | Active | –
8 | O=C(O)c1ccc2c(c1)C1(OC2=O)c2ccc(O)cc2Oc2cc(O)ccc21 | – | – | – | – | – | Not Active | – | – | – | –
9 | CCSCCCCCCCCCCCC(=O)O | – | – | – | – | – | – | – | – | – | 9.4 µM
